Legend:
MS2 coat protein [1] = assay: apparent Kd, MS2 coat protein; higher = weaker binding; RNA-MaP array; tryptophan 2.4 mM where present
Outline: (§1)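 The titrant was SNAP-549-labelled MS2 coat protein, run from 0.7 or 1.5 nM in doubling steps to 3 µM. It was applied to designs transcribed by stalled E. coli RNA polymerase on Illumina sequencing-chip clusters, without ligand first and then with constant ligand, in 100 mM Tris-HCl pH 7.5, 80 mM KCl, 4 mM MgCl2, BSA, DTT, yeast tRNA and Tween-20. The apparent Kd is the median of filtered per-cluster binding-curve fits, with green signal normalised to red-channel RNA signal and control-cluster median Fmax.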

MS2 coat protein [2] = assay: apparent Kd, MS2 coat protein; higher = weaker binding; RNA-MaP array; theophylline 2 mM where present
Outline: as §1

[3] = designed as: OFF switch for tryptophan, no ligand
[4] = ligand present: tryptophan, designed as: OFF switch for tryptophan
[5] = designed as: ON switch for tryptophan, no ligand
[6] = ligand present: tryptophan, designed as: ON switch for tryptophan
[7] = designed as: ON switch for theophylline, no ligand
[8] = ligand present: theophylline, designed as: ON switch for theophylline
[9] = designed as: OFF switch for theophylline, no ligand
[10] = ligand present: theophylline, designed as: OFF switch for theophylline

| Sequence | apparent Kd (MS2 coat protein [1]; [3]) | apparent Kd (MS2 coat protein [1]; [4]) | apparent Kd (MS2 coat protein [1]; [5]) | apparent Kd (MS2 coat protein [1]; [6]) | also measured |
| --- | --- | --- | --- | --- | --- |
| AAUGAGUGGUGGUCAAGUGAUCCUCAUGAACGAGGACCGGUACGGCCGCCACUCGAUAACAUGAGGAUCACCCAUGUAAUAAUAA | 16.5 nM | 14.8 nM |  |  |  |
| AAUGGCCGUACCGGAAGGGUGAUCCUCAAACGAGGACCGGUACGGCCGCCACUCGAUAACAUGAGGAUCACCCAUGUAAUACAUA | 366 nM | 318 nM |  |  |  |
| AAUGUCGGAUCGGCCGCCACUGGUUGGCCCUGUGUACAUGAGGAUCACCCAUGUCCAUCCCAAACCAGGACCGGGAUCUUUAUGU |  |  | 36.1 nM | 13 nM |  |
| ACAUGAGGAUCACCCAUGUGCAUCACCCGACGAGGACCGGUACGGCCGCCACUCGGGUAUAUAUUUGCAUCGGGUGAUUUUACGU |  |  | 19.6 nM | 14.9 nM |  |
| ACAUGAGGAUCACCCAUGUGUGUAAGUCCUCGAGGACCGGUACGGCCGCCACUCGAACGAGUGUAACAUACUUGUUACAAGUAUG |  |  | 24 nM | 24.4 nM |  |
| ACAUGAGGAUCACCCAUGUUUGAUGUUCCUCGAGGACCGGUACGGCCGCCACUCGAACGAGUGGCGCGCGAGCGCGCGCUCGCGC |  |  | 12.2 nM | 12.7 nM |  |
| ACAUUGCGCUCGGCCGCCACUGGCUAUAGAUUUAUAGCAUUAAUGAACAUGAGGAUCACCCAUGUCAGGACCGGGAGCGAACCAU |  |  | 12.7 nM | 14.5 nM |  |
| ACUACGAAGACGGCCGCCACUGAUAUUCGUAGAUCCAUCAAUACAUGAGGAUCACCCAUGUAUAUCAGGACCGGGUCAAGAUGGU | 22.6 nM | 47.2 nM |  |  |  |
| AGCACGGUGAUGGUAGCCGGACGCUAGGUACGAGGACCGGUACGGCCGCCACUCGAAGUCCUACGACAUGAGGAUCACCCAUGUA |  |  | 53.5 nM | 40.5 nM |  |
| AGCACUGUGGCGGCCGCCACUACAUAUAGGGUGGUCAGGCCCAUAAUACAUGAGGAUCACCCAUGUAGGACCGGGCCUCAGUGCA | 15 nM | 14.8 nM |  |  |  |
| AGUAAUAAUAUAAAUAAUAUUAGGUCAUGGCGAGGACCGGUACGGCCGCCACUCGGUUACAUGAGGAUCACCCAUGUCCCGCUUA | 30.5 nM | 34.6 nM |  |  |  |
| AGUUCCAGGUCGGCCGCCACUGGCAUGGCCGGUCCUCGGACUUACAUGAGGAUCACCCAUGUGAACAGGACCGGGACCGCAUGGG | 38.3 nM | 48.2 nM |  |  |  |
| AUAAUAAUCCUCAUGUAAGGUCCUCGAUAACGAGGACCGGUACGGCCGCCACUCGAACAUGAGGAUCACCCAUGUACGAGGACCA |  |  | 42.5 nM | 32.6 nM |  |
| AUAUAUACAUGAGGAUCACCCAUGUUAUUACGAGGACCGGUACGGCCGCCACUCGAUAGAGUAGAAGUAAAUUGUAAUUCAUGUU | 12.4 nM | 12.6 nM |  |  |  |
| AUCAUAAUAGACUCGUUUGAUUAUAUGGAACGAGGACCGGUACGGCCGCCACUCGUGAUUUACAUGAGGAUCACCCAUGUUAGCA | 15.7 nM | 13.9 nM |  |  |  |
| CUACAUUUGUAGAAACCGGUCAACAUUAUUCGAGGACCGGUACGGCCGCCACUCGUAUAUUUUUAUACAUGAGGAUCACCCAUGU |  |  | 12 nM | 11.4 nM |  |
| CUUGACAUGAGGAUCACCCAUGUUGGUAAACGAGGACCGGUACGGCCGCCACUCGGUUACGUGUAGUACCGGUAAGAUCCAGGGU |  |  | 29.3 nM | 27.1 nM |  |
| GACGAUAUGAUACGUCAGCAAUCCUCGAAACGAGGACCGGUACGGCCGCCACUCGAGUGAUACACAUGAGGAUCACCCAUGUACC | 39.3 nM | 53.2 nM |  |  |  |
| GCAUCCUAGUCGGCCGCCACUGCAAUUGUAAUACUGCUACAUGAACAUGAGGAUCACCCAUGUAGCAGGACCGGGACUAGGAUGC |  |  | 164 nM | 27 nM |  |
| GCAUCCUAGUCGGCCGCCACUGGUAUCAACACCUUCACCCGUGUGCACAUGAGGAUCACCCAUGUUAGGACCGGGACUAGGAUGC |  |  | 8.4 nM | 8.5 nM |  |
| GCGACCCUGAGAUCCUACGUAACGUGAACACGAGGACCGGUACGGCCGCCACUCGAGAGAACAUGAGGAUCACCCAUGUCUGAGC | 32.9 nM | 88.5 nM |  |  |  |
| GGAAAAGAAAGAAAAGAAAUCCCUCCCUCCCGAGGACCGGUACGGCCGCCACUCGCCCUCCCUCCCACAUGAGGAUCACCCAUGU | 23.5 nM | 23.4 nM |  |  |  |
| GGAUAGGACACGGCCGCCACUGCCUAGGAUACUAGAAACAUUUCCUCACAUGAGGAUCACCCAUGUAGGACCGGGUGUCCUAUCG | 134 nM | 267 nM |  |  |  |

| Sequence | apparent Kd (MS2 coat protein [1]; [3]) | apparent Kd (MS2 coat protein [1]; [4]) | apparent Kd (MS2 coat protein [1]; [5]) | apparent Kd (MS2 coat protein [1]; [6]) | also measured |
| --- | --- | --- | --- | --- | --- |
| GGAUAGGACACGGCCGCCACUGCGGCUAGAUACUAGCACAUUUCCUCACAUGAGGAUCACCCAUGUAGGACCGGGUGUCCUAUCG | 95.7 nM | 132 nM |  |  |  |
| GGAUUCAACUCGGCCGCCACUGGUGAUCCUAAUGUACAUGAGGAUCACCCAUGUACAUGAGAAUAUAGGACCGGGAGAUAAGUUA |  |  | 29 nM | 24.2 nM |  |
| GUCCAAAGGUCGGCCGCCACUGUAGGAUGUGUUCUUUCACAUGAGGAUCACCCAUGUUGUUAUUAUAGGACCGGGAUUGUAGGAC | 20.5 nM | 18.5 nM |  |  |  |
| GUGUGGAGCUCGGCCGCCACUCAAACAUGAGGAUCACCCAUGUAAAACAUGAGGAUCACCCAUGUGAGGACCGGGAGAAACACGA | 338 nM | 404 nM |  |  |  |
| GUUAUAUACUCGGCCGCCACUGAGAGAGUCAUGUAAACAUGAGGAUCACCCAUGUAAUAUAUAUACAGGACCGGGAGUAUGGUAA | 14.3 nM | 13.5 nM |  |  |  |
| UAAUCAGUGCCGGUUCUCGGAUCCUCAUGUCGAGGACCGGUACGGCCGCCACUCGAAACAUGAGGAUCACCCAUGUAAUAAUAAU | 89.6 nM | 65.8 nM |  |  |  |
| UACUUGCUGACGGCCGCCACUAGAACAUGAGGAUCACCCAUGUAGGUCCUAGAUUCCUCAUGAACUAGGACCGGGUCAGCAAGAU | 52.6 nM | 12.4 nM |  |  |  |
| UACUUGCUGACGGCCGCCACUAGAACAUGAGGAUCACCCAUGUAUGGCGGCCGUCAUGGGUGGACUAGGACCGGGUCAGCAAGAU | 9.84 nM | 13.6 nM |  |  |  |
| UAUAUAUAUCACUAACUGUUGUGGACGUCUCGAGGACCGGUACGGCCGCCACUCGGGCGGCCUCACAUGAGGAUCACCCAUGUCC | 125 nM | 110 nM |  |  |  |
| UCGCCCGGGUCGGCCGCCACUGCGGUGAUGUGACAUGAGGAUCACCCAUGUUGUCAUGUGGCACAUAGGACCGGGACCCGGGCGA | 30.5 nM | 29.9 nM |  |  |  |
| UCGGGCAGAGCGGCCGCCACUGUAUGGCGUGCGGAUGACGGAACAUGAGGAUCACCCAUGUUGUUUAGGACCGGGCUUGCCGCGA | 11.2 nM | 13.2 nM |  |  |  |
| UCGUAUGCGGCGGCCGCCACUCGCGGAUAACGAGAGCUUAACAUGAGGAUCACCCAUGUGUCAUGGAGGACCGGGCCCAUUCACA |  |  | 29.2 nM | 31.4 nM |  |
| UCGUGUAUAACGGAUACCAGUGAGAAGGAUACAUGAGGAUCACCCAUGUGAGUUGAUCCACACCCUUGGCAGCUGUAUAUAUCUA |  |  |  |  | apparent Kd (MS2 coat protein [2]; [7]): 194 nM; apparent Kd (MS2 coat protein [2]; [8]): 1100 nM |
| UGACAUUGCUCAGAUACCAGACAUGAGGAUCACCCAUGUACCAAGGUAAGAAAAUAACAUGUCCCUUGGCAGCUGAGCAAUGUCU |  |  |  |  | apparent Kd (MS2 coat protein [2]; [9]): 16.2 nM; apparent Kd (MS2 coat protein [2]; [10]): 240 nM |
| UGACAUUGCUGCGAUACCAGACAUGAGGAUCACCCAUGUACCAAGGUAAGAAAAUAACAUGUCCCUUGGCAGCGCAGCAAUGUCU |  |  |  |  | apparent Kd (MS2 coat protein [2]; [9]): 14.9 nM; apparent Kd (MS2 coat protein [2]; [10]): 284 nM |
| UGGAAAGCACAUGAGGAUCACCCAUGUGAUACCAGCUGAAACUAAGGCCCUUGGCAGCACAUGGUACCAACCCUUUGGUAGUCCA |  |  |  |  | apparent Kd (MS2 coat protein [2]; [9]): 11.9 nM; apparent Kd (MS2 coat protein [2]; [10]): 50.5 nM |
| UGUCAUGGAAACAUGACAGGUUCUACCGGUCGAGGACCGGUACGGCCGCCACUCGAUUGGUGGCACAUGAGGAUCACCCAUGUUA |  |  | 25.2 nM | 25.2 nM |  |
| UUAAGAGGAUAUCAAAUUUGAUUUUGUGAUACCAGAAUAAUUUUAUUCCCUUGGCAGCAUGACAUGAGGAUCACCCAUGUGUCUU |  |  |  |  | apparent Kd (MS2 coat protein [2]; [7]): 37 nM; apparent Kd (MS2 coat protein [2]; [8]): 30 nM |
| UUAGAUAUGACGGAUACCAGCGUGUUGUAGAACAUGAGGAUCACCCAUGUAGUGAUCGUGCGCCCUUGGCAGCUGGUAUGUUUGG |  |  |  |  | apparent Kd (MS2 coat protein [2]; [7]): 250 nM; apparent Kd (MS2 coat protein [2]; [8]): 898 nM |
| UUCUACAUGAGGAUCACCCAUGUGGGUGAUACCAGCACUUUUUGGUGCCCUUGGCAGCACAUGAGAAUGCCGUAAAAUCGGCGAU |  |  |  |  | apparent Kd (MS2 coat protein [2]; [7]): 334 nM; apparent Kd (MS2 coat protein [2]; [8]): 500 nM |
| UUCUGGUCCCGUGAUACCAGAGACAUGAGGAUCACCCAUGUACAUGAGGAUCACCCAUGUUUCCCUUGGCAGCACUGUAGGGAGC |  |  |  |  | apparent Kd (MS2 coat protein [2]; [9]): 196 nM; apparent Kd (MS2 coat protein [2]; [10]): 1220 nM |
| UUCUUUAAGUCGGCCGCCACUGAAACAUGAGGAUCACCCAUGUAUAUUUGUGUAAAGGUGGAUUACAGGACCGGGACUAUAGUAA | 12 nM | 12 nM |  |  |  |
